Measured values pooled from the literature.
Compare with care: the assays were run in different laboratories.
Target: Casein kinase II subunit alpha' (CSNK2A2, Homo sapiens, UniProt P19784)

Structure (SMILES) | observed | action | technique | tested at | quantity | result
CCN(CC)CCNC(=O)c1c(C)[nH]c(/C=C2\C(=O)Nc3ccc(F)cc32)c1C | enzyme activity | inhibitor |  | 0.3 µM | inhibition | -22%
CNCc1ccccc1-c1csc([C@@H](C)Nc2nc(C)nc3cc(OC)c(OC)cc23)c1 | cell-free assay |  | competition with immobilised ligand | 1 µM | remaining binding | 100%
O=C(Nc1cnn(-c2csc(C(=O)NC3COC3)c2)c1)Nc1c(F)cccc1Cl | enzyme activity | inhibitor |  | 5 µM | remaining activity | 96.6%
COc1cc2ncnc(Nc3ccc(Oc4ccccc4)cc3C)c2cc1OC | enzyme activity | inhibitor |  | 1 µM | inhibition | 7%
Cc1ccc(Nc2nccc(N(C)c3ccc4c(C)n(C)nc4c3)n2)cc1S(N)(=O)=O | enzyme activity | inhibitor |  | 0.3 µM | inhibition | -13%
Cc1ccc(NC(=O)c2ccc(C)c(C(F)(F)F)c2)cc1C#Cc1nn(C2CCC(O)CC2)c2ncnc(N)c12 (stereo not drawn) | cell-free assay | inhibitor |  | 10 µM | remaining signal | 92%
Cc1cnc(NC2CCOCC2)nc1-n1cnc(C(=O)NC(CN)c2cc(F)cc(Cl)c2)c1 (stereo not drawn) | enzyme activity | inhibitor | radiometric | 1 µM | remaining activity | 97%
N#CCCc1ccc2c(c1)-c1[nH]c3ccc([N+](=O)[O-])cc3c1CC(=O)N2 | cell-free assay |  |  | 0.5 µM | remaining signal | 92.9%
COc1cccc(CNC(=O)c2nc3scc(COCc4ccc(C(=O)O)cc4)c3c(=O)[nH]2)c1 | cell-free assay |  | competition with immobilised ligand | 1 µM | remaining binding | 79.4%
CC(C)(O)[C@H]1CC[C@H](Nc2ccc3ncc(-c4cccc(C(F)(F)F)c4)n3n2)CC1 | enzyme activity | inhibitor |  | 1 µM | remaining activity | 73.6%
Cn1cnc(Br)c1C1=CN(c2ncnc3[nH]cnc23)CCS1 | enzyme activity | inhibitor | radiometric | 2 µM | inhibition | 46.5%
CN(C)C(=O)Cn1cc(-c2nc([C@@](C)(c3ccc(-c4cnc(N)nc4)cc3)C3CC3)no2)cn1 | cell-free assay |  | competition with immobilised ligand | 1 µM | remaining binding | 90%
CCCCNc1ncc2c(-c3ccc(F)cc3)nn(C[C@H]3CC[C@H](N)CC3)c2n1 | target engagement in cells | inhibitor | chemoproteomics | 20 mM | inhibition | -43.5%
CNC(=O)c1cc(Oc2ccc(NC(=O)Nc3ccc(Cl)c(C(F)(F)F)c3)cc2)ccn1 | enzyme activity | inhibitor |  | 10 µM | inhibition | -30%
CCCOc1ccc([C@H]2[C@H](C(=O)O)[C@@H](c3ccc4c(c3)OCO4)CN2CC(=O)Nc2c(CC)cccc2CC)cc1 | cell-free assay |  | competition with immobilised ligand | 1 µM | remaining binding | 87%
O=C(Nc1cnn(-c2csc(C(=O)NC3COC3)c2)c1)Nc1ccccc1Cl | enzyme activity | inhibitor |  | 5 µM | remaining activity | 97.3%
CC(=O)C1=C(C)N(c2cccc(C(F)(F)F)c2)C(=O)N[C@@H]1c1ccc(C#N)nc1 | cell-free assay |  | competition with immobilised ligand | 1 µM | remaining binding | 75.7%
CC(C)(C)c1nc2c(s1)c1nc(N)ncc1c1ccc(NS(=O)(=O)c3c(F)cccc3F)c(F)c12 | enzyme activity | inhibitor | radiometric | 1 µM | remaining activity | 94%
COc1cc2c(Nc3ccc(Br)cc3F)ncnc2cc1OCC1CCN(C)CC1 | cell-free assay |  |  | 0.5 µM | remaining signal | 96.5%
CCS(=O)(=O)c1cc2cc(C[C@](O)(CC(C)(C)c3ccc(F)cc3C(N)=O)C(F)(F)F)[nH]c2cn1 | cell-free assay |  | competition with immobilised ligand | 1 µM | remaining binding | 92%
Nc1ncnc2occ(-c3ccc(NC(=O)Nc4cc(C(F)(F)F)ccc4F)cc3)c12 | enzyme activity | inhibitor |  | 20 µM | remaining activity | 41%
COc1cc(Cl)c(C(=O)N[C@@H](CN[C@H]2CC[C@@H](N)CC2)Cc2ccc(C#N)cc2)cc1-c1ccc(CN[C@H](C)c2ccc(C)cc2)o1 | enzyme activity | inhibitor |  | 1 µM | remaining activity | 106%
Nc1c(C(=O)NCc2ccc(C(=O)NCCCC3CCCCC3)cc2)cnn1-c1ccccc1 | cell-free assay |  | competition with immobilised ligand | 0.1 µM | remaining binding | 100%
CCCS(=O)(=O)Nc1ccc(F)c(C(=O)c2c[nH]c3ncc(-c4ccc(Cl)cc4)cc23)c1F | enzyme activity | inhibitor |  | 1 µM | inhibition | < 10%
